A selection: hits, their analogues and other compounds. The true share with any hit is near 0.72%.
DTT redox prof = compounds producing H2O2 with reducing agent – biochemical, NIH compound library profiling, artefact control for MLSCN library redox annotation, primary screen. AID 878. 200,000 tested, 0.03% active. DTT-dependent redox cycling H2O2, phenol red/HRP absorbance; 100% = 100 µM peroxide control, 0% = buffer. activation, % at 10 µM;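 active = activation of at least 50% relative to the plate's high and low controls in the primary single-dose screen; inactive = activation below 50%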;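 note: compound incubated with DTT at 0.8 mM final as the reducing agent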
ABCG2 inh = human ABCG2 inhibition, ABCB1 as counter-screen; 190,000 tested, 0.1% active; IgMXP3 cells, JC-1 efflux, flow cytometry; AID 1325; inhibition, % at 6.6 µM; Q9UNQ0;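 active = inhibition above 80%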;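 note: 0% = DMSO and 100% = nicardipine control wells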
Target sequence (Q9UNQ0 whole entry, looked up): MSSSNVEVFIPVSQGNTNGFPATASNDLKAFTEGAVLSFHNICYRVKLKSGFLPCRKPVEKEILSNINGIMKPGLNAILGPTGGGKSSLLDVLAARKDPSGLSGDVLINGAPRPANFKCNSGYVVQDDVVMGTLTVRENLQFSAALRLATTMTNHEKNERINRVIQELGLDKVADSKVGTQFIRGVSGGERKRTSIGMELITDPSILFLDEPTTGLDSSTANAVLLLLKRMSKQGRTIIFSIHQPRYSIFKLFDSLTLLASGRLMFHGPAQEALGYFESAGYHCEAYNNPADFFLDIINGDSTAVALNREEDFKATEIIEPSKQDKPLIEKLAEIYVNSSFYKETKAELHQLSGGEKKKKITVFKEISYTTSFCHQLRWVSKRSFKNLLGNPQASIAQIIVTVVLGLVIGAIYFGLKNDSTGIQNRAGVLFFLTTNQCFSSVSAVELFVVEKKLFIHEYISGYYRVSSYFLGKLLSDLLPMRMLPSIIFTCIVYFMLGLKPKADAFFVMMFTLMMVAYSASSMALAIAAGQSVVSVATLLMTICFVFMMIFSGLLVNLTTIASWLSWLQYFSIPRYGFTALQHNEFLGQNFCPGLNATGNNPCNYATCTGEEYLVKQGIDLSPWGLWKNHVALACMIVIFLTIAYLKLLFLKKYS
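Measure – % inhibition of efflux relative to nicardipine and DMSO · Test system – ABCG2 IgMXP3 and barcoded ABCB1 CCRF-Adr cell mix · Control set – nicardipine as high control, DMSO as low control · Compound – one concentration, 6.6 µM final · Signal – flow cytometry of retained JC-1 fluorescence · Timing – 10 min exposure at 25 °C with rotation, no wash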
Avidin fluor = compound fluoresces at 488/530 nm on avidin beads | compound fluorescence 488/530 nm, flow cytometry; hits give high values | fluorescence (KMESF) at 10 µM | 220,000 tested, 0.38% active | AID 1775; in the data active = fluorescence above about 47
ABCB1 inh = blocks JC-1 efflux by human ABCB1 transporter; 190,000 tested, 0.067% active; CCRF-Adr cells, flow cytometry; inhibition, % at 6.6 µM; P08183; AID 1326; in the data active = inhibition above about 40%;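 note: 0% = vehicle and 100% = reference inhibitor; higher value means more JC-1 retained so stronger ABCB1 efflux block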
GSH bead fluor = GSH bead compound fluorescence profile; GSH beads flow cytometry, compound fluorescence 488/530 nm; hits give high values; fluorescence (KMESF) at 10 µM; 190,000 tested, 0.25% active; AID 1776; in the data active = fluorescence above about 89;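 note: glutathione beads carrying GST-tagged Bcl family fusion proteins plus one bare bead set; values are compound well signal with DMSO vehicle wells as background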
ABCB1 confirm = confirmation of human ABCB1 transporter inhibitors, ABCG2 counter-screen | inhibition, % at 6.6 µM | CCRF-Adr cells, JC-1 efflux, flow cytometry | 270 tested, 7% active | shares compounds with ABCG2 inh;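 active = inhibition of pump activity above 50%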;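 note: 0% = DMSO and 100% = nicardipine full pump inhibition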
ABCG2 confirm = confirmation of human ABCG2 transporter inhibitors, ABCB1 counter-screen | shares compounds with ABCG2 inh | IgMXP3 cells, JC-1 efflux, flow cytometry | inhibition, % at 6.6 µM | 270 tested, 6% active | AID 1453;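 active = inhibition above 50%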;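 note: 0% = DMSO wells and 100% = nicardipine pump inhibitor wells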
IgMXP3 fluor = compound fluoresces at 488/530 nm in IgMXP3 cells; shares compounds with ABCG2 inh; compound autofluorescence 488/530 nm, flow; hits give high values; fluorescence at 6.6 µM; 270 tested, 30% active; AID 1480;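 active = fluorescence in ABCG2-expressing cells above the plate's control-well mean plus 3 SD, cut at about 15 in these data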;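 note: median cell fluorescence with compound minus that of DMSO-treated control cells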
CCRF-Adr fluor = counter-screen for ABCB1 inhibitors: compound fluorescence in CCRF-Adr cells. shares compounds with ABCG2 inh. compound autofluorescence 488/530 nm, flow cytometry; hits give high values. fluorescence at 6.6 µM. 270 tested, 30% active. AID 1483;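 active = fluorescence beyond the plate control mean plus 3 SD, with a fluorescence-to-maximum score over 2, cut at about 25 in these data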
Active calls of the source: *; . = no result given; + = active, no number.

SMILES | DTT redox prof | ABCG2 inh | Avidin fluor | ABCB1 inh | GSH bead fluor | ABCB1 confirm | ABCG2 confirm | IgMXP3 fluor | CCRF-Adr fluor
O=C(O)CC1(CC(=O)Nc2ccc(Cl)cc2C(=O)c2ccccc2)CCCC1 | . | . | 3 | . | . | . | . | . | .
CN(C)c1ccc(/C=c2\sc3nc(-c4ccccc4)nn3c2=O)cc1 | -1 | 63 | 8 | 46* | 16 | 15 | 15 | 80* | 61*
c1ccc(CN2CCN(c3nc(-c4ccccn4)nc4ccccc34)CC2)cc1 | 1 | 33 | 12 | 48* | 30 | 37 | 19 | 2.1 | 13
COc1ccc2nc(SCc3ccccc3C)nc(C)c2c1 | 1 | 90* | 21 | 2 | 12 | 6 | 45 | 16* | 7.1
O=C(NCc1ccccn1)Nc1ccc(Cl)c(Cl)c1 | 0 | 70 | 38 | 1 | 22 | 0 | 23 | -1.3 | -2.1
COc1ccccc1NC(=O)C1CCCN(c2nc(C)cc(C)n2)C1 (stereo not given) | 0 | 11 | 5 | 1 | 15 | . | . | . | .
CCN(CC)c1ccc(/C=C(\C#N)C(=O)c2ccc(Br)cc2)cc1 | 1 | + | 23 | 181* | 151* | -11 | -222 | 743* | 814*
CCOc1ccc(C2/C(=C(\O)c3ccc(OC)c(OC)c3)C(=O)C(=O)N2c2cc(C)on2)cc1OC (stereo not given) | -3 | -1 | 13 | 0 | 31 | . | . | . | .
COc1ccc(C(=O)Oc2cc3c4c(c2)C(C)=CC(C)(C)N4C(=O)C3=O)cc1OC | 1 | 91* | 20 | 24 | 12 | 20 | 29 | 14 | 7.4
COc1ccc(N(C(=O)/C=C/c2ccccc2)C2=CC3CCC(C2)N3C)cc1 (stereo not given) | . | . | 8 | . | . | . | . | . | .
CCN(CC)c1ccc(/C=C(\C#N)C(N)=O)cc1 | 1 | 0 | 10 | 0 | 13 | . | . | . | .
Cc1cc(N2CCCCC2)ccc1[N+](=O)[O-] | 0 | 84* | 15 | 2 | 11 | 1 | 8 | 0.76 | 2.4
CCOC(=O)C1CCCN(C(=O)/C=C/c2ccccc2[N+](=O)[O-])C1 (stereo not given) | 0 | 12 | 11 | 1 | 6 | . | . | . | .
CCOC(=O)CSc1nc2cc(C)cc(C)c2cc1C#N | 0 | 99* | 35 | 2 | 28 | 1 | 16 | 61* | 0.71
COc1ccccc1C(=O)NCc1ccccn1 | -1 | 2 | 13 | 0 | 11 | . | . | . | .
CCOc1ccc(OCC)c(NC(=O)C2CCCN(c3nc(C)cc(C)n3)C2)c1 (stereo not given) | 1 | 101* | 25 | 2 | 30 | 8 | 28 | 2.7 | 9.7
Cn1c(=O)c2c(nc(NCCO)n2CCc2ccccc2)n(C)c1=O | . | 0 | 3 | 0 | 15 | . | . | . | .
COc1cccc(Oc2ccc3nnc(C(F)(F)F)n3n2)c1 | -1 | 7 | 10 | 0 | 15 | . | . | . | .
O=C1C2CC=C(Cl)CC2C(=O)N1CCc1ccccc1 (stereo not given) | -2 | 1 | 9 | 0 | 52 | . | . | . | .
Cc1nn(-c2ccccc2)nc1CNC(=O)C1CCC1 | . | . | 3 | . | . | . | . | . | .
O=C(CN1C(=O)NC2(CCCC2)C1=O)N1CCN(S(=O)(=O)c2ccc(Cl)cc2)CC1 | 0 | 0 | 9 | 0 | 22 | . | . | . | .
COc1ccc(C)cc1S(=O)(=O)N1CCOCC1 | 0 | 0 | 12 | 0 | 11 | . | . | . | .
CC(=O)Nc1ccc(C(=O)OCC(=O)c2cccc([N+](=O)[O-])c2)cc1 | 0 | 82* | 22 | 0 | 11 | 0 | 46 | -1.6 | -4.8
CCOc1ccc(OCC)c(NC(=O)CN2CCN(c3ccc(C)cc3C)CC2)c1 | 2 | 81* | 33 | 3 | 19 | 11 | 32 | 8.8 | -1.8
O=C(CCS(=O)(=O)c1ccccc1)Nc1cccc2c1C(=O)NC2=O | 1 | 3 | 7 | 1 | 20 | . | . | . | .
SMILES | DTT redox prof | ABCG2 inh | Avidin fluor | ABCB1 inh | GSH bead fluor | ABCB1 confirm | ABCG2 confirm | IgMXP3 fluor | CCRF-Adr fluor
O=c1c2ccccc2nc2n1CCN2Cc1ccc(Cl)cc1 | 0 | 1 | 2 | 0 | 18 | . | . | . | .
COCCCN(CC(=O)Nc1ccc(N2CCOCC2)cc1)S(=O)(=O)c1ccccc1 | -1 | 3 | 9 | 2 | 20 | . | . | . | .
O=C(CCC(=O)Nc1nnc(C2CCCCC2)s1)NCc1ccccc1 | . | . | 5 | . | . | . | . | . | .
CC1=Nc2ccccc2/C1=C\c1nc(-c2ccc(C(F)(F)F)cc2)oc1O | 3 | 49 | 24 | 44* | 15 | -23 | 13 | 69* | 201*
CCN(CC)c1ccc2cc(-c3nc4ccccc4[nH]3)c(=O)oc2c1 | -2 | 65 | 17 | 39 | 39 | -129 | -15 | 122* | 296*
O=C(c1ccccc1)c1ccc(N2CCOCC2)c(NC(=O)c2ccco2)c1 | -1 | 81* | 33 | 4 | 22 | 0 | 47 | 0.46 | 33*
O=C(Nc1nccs1)C1CC2CCC1C2 (stereo not given) | -4 | 1 | 10 | 0 | 7 | . | . | . | .
CC(C)[C@H](NC(=O)c1ccco1)C(=O)OCC(=O)c1ccc2c(c1)NC(=O)CO2 | -1 | 3 | 7 | 0 | 18 | . | . | . | .
O=C(Nc1ccc(Cl)cc1C(F)(F)F)c1ccccc1 | 0 | 36 | 22 | 43* | 15 | 1 | 9 | 0.26 | -3.4
CCCCSc1nnc(-c2ccc(C)cc2)c2ccccc12 | 0 | 92* | 16 | 3 | 4 | 25 | 40 | -2.2 | -4.4
CCOc1cc(N2CCOCC2)c(OCC)cc1NC(=O)COC(=O)c1cc(C)cc(C)c1 | 0 | 106* | 23 | 4 | 9 | 9 | 45 | -2 | -4.3
COc1ccc2c(c1)sc(=N)n2C | -1 | 1 | 10 | 0 | 12 | . | . | . | .
CCOc1ccccc1C(=O)N1CCN(c2ccc(C(F)(F)F)cn2)CC1 | 0 | 3 | 10 | -1 | 17 | . | . | . | .
O=c1c(-c2ccc(Cl)cc2)cnc2n1CCS2 | 0 | 8 | 8 | 0 | 17 | . | . | . | .
O=C(N/N=C1\CCCc2c1[nH]c1ccc([N+](=O)[O-])cc21)c1ccncc1 | 0 | 114* | 19 | 0 | 8 | 4 | 39 | -1.1 | -0.09
COc1ccc(NC(=O)CN2CCN(C3c4ccccc4-c4ccccc43)CC2)c(OC)c1 | -1 | 76 | 36 | 22 | 27 | 35 | 25 | -0.44 | -0.39
COc1ccc(NC(=O)CCC2CCCCC2)cc1S(=O)(=O)N1CCCCC1 | 0 | 81* | 17 | 2 | 12 | 26 | 9 | 8 | 11
CCn1c(SCC(N)=O)nnc1-c1ccc(S(=O)(=O)N2CCN(C)CC2)cc1 | 0 | 7 | 11 | 0 | 33 | . | . | . | .

Screens: PubChem BioAssay, several laboratories
